Data set [1] can be described thus: Cytotoxicity against human MT4 cells after 96 hrs by MTT assay. It counts as cell-based. (Tetrazolium dyes change colour on reduction, which living cells bring about.)
Data set [2] deals with Human immunodeficiency virus 1. Put plainly: Antiviral activity against HIV1 infected in human MT4 cells assessed as virus-induced cytopathogenicity after 4 days by MTT assay. The data set is classed as functional, organism-based. To be noted: Human immunodeficiency virus 1, MT4, 96 h.
In a further data set the test system is Bacillus subtilis. Put plainly: Antibacterial activity against Bacillus subtilis ATCC 6633 after 18 hrs by twofold serial agar dilution technique. The data set is classed as functional. The following applies: ATCC 6633, 18 h.
Data set [3] concerns Staphylococcus aureus. The data set can be described thus: Antibacterial activity against Staphylococcus aureus NCTC 4163 after 18 hrs by twofold serial agar dilution technique. The data set is classed as functional. The following applies: NCTC 4163, 18 h. In a few lines: (§1)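 Twofold serial agar dilution on Mueller–Hinton II agar, following CLSI guidelines. Compounds were dissolved in methanol or DMSO and tested at final agar concentrations of 3.125–400 µg/mL. Final inoculum was 10^4 CFU/mL.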

In data set [4] the test system is Micrococcus luteus. Put plainly: Antibacterial activity against Micrococcus luteus ATCC 9341 after 18 hrs by twofold serial agar dilution technique. To be noted: ATCC 9341, 18 h. The data set is classed as functional. For orientation: In agar dilution, organisms are placed on agar that contains the substance at set levels.
A further data set deals with Enterococcus hirae. Put plainly: Antibacterial activity against Enterococcus hirae ATCC 10541 after 18 hrs by twofold serial agar dilution technique. It counts as functional. To be noted: ATCC 10541, 18 h.
The test system of data set [5] is Staphylococcus aureus. Put plainly: Antibacterial activity against Staphylococcus aureus ATCC 6538 after 18 hrs by twofold serial agar dilution technique. It counts as functional. To be noted: ATCC 6538, 18 h. The method in brief: as §1
The test system of another data set is Bacillus cereus. The data set can be described thus: Antibacterial activity against Bacillus cereus ATCC 11778 after 18 hrs by twofold serial agar dilution technique. It counts as functional. The following applies: ATCC 11778, 18 h.
The test system of data set [6] is Staphylococcus epidermidis. The data set can be described thus: Antibacterial activity against Staphylococcus epidermidis ATCC 12228 after 18 hrs by twofold serial agar dilution technique. It counts as functional. The following applies: ATCC 12228, 18 h. The method in brief: as §1
Data set [7] deals with Micrococcus luteus. The data set can be described thus: Antibacterial activity against Micrococcus luteus ATCC 10240 after 18 hrs by twofold serial agar dilution technique. It counts as functional. To be noted: ATCC 10240, 18 h.
The subject of data set [8] is Staphylococcus aureus. The data set can be described thus: Antibacterial activity against Staphylococcus aureus ATCC 25923 after 18 hrs by twofold serial agar dilution technique. The data set is classed as functional. The following applies: ATCC 25923, 18 h. In a few lines:
as §1

Data set [9] concerns Staphylococcus aureus. Put plainly: Antibacterial activity against Staphylococcus aureus ATCC 29213 after 18 hrs by twofold serial agar dilution technique. It counts as functional. To be noted: ATCC 29213, 18 h. In a few lines: as §1

Values after ≈ are worked out from the molar mass of the structure shown. Where only a bound is given, the exact number is not on record here.

The values that follow come from ChEMBL document CHEMBL2062460, “Disubstituted thiourea derivatives and their activity on CNS: synthesis and biological evaluation” (Eur J Med Chem, 2012).

Take `O=C1Nc2ccc(Cl)cc2[C@@](C#CC2CC2)(C(F)(F)F)O1` [EFAVIRENZ]: in data set [1], the CC50 (as a rule, the concentration giving 50% cytotoxicity) at 96 h is 37 µM.

`S=C(Nc1ccc(Cl)c(Cl)c1)Nc1nc[nH]n1` showed a cytotoxic concentration (CC50) at 96 h in data set [1] of 47 µM. In [2], the EC50 (commonly the concentration that produces a half-maximal response) was above 47 µM.

For the compound `O=C(O)c1cn(C2CC2)c2cc(N3CCNCC3)c(F)cc2c1=O` [CIPROFLOXACIN], the MIC (commonly the smallest concentration in the dilution series that meets the test's criterion for growth inhibition) with Bacillus subtilis was below 0.125 µg/mL; against Staphylococcus aureus [3] it was 0.5 µg/mL (≈ 1.51 µM); against Micrococcus luteus [4], 2 µg/mL (≈ 6.04 µM); in the data set on Enterococcus hirae, 4 µg/mL (≈ 12.1 µM); against Staphylococcus aureus [5] it was 0.5 µg/mL (≈ 1.51 µM); in the data set on Bacillus cereus, 0.5 µg/mL (≈ 1.51 µM). The MIC worked out at 0.5 µg/mL (≈ 1.51 µM) in data set [6], 1 µg/mL (≈ 3.02 µM) against Micrococcus luteus [7], 0.5 µg/mL (≈ 1.51 µM) in the data set on Staphylococcus aureus [8] and 0.5 µg/mL (≈ 1.51 µM) in the data set on Staphylococcus aureus [9].

With `O=C(NC(=S)Nc1nc[nH]n1)c1ccccc1`, in data set [1], the half-maximal cytotoxic concentration (CC50) at 96 h is above 100 µM. Besides, the concentration for a half-maximal effect (EC50) in data set [2] is above 100 µM.
